PMC6929040 (ACS Synthetic Biology, 2019)
Entries after “also recorded” stand apart in the source; their conditions may differ.

Key:
human 5-HTR4b = human 5-HTR4b (Homo sapiens, UniProt Q13639); test: Luciferase-based 5-HTR4b assay in yeast; type: cell-based; conditions: for confirmation as 5-HTR4b ligand by dose response curves: 5-HTR4b assay strain vs control strain with blank plasmid in lieu of 5-HTR4b; for natural products library screening result (Z-score normalized to serotonin): 803-member library; for natural products library screening result (Z-score normalized to serotonin) / anti-infection library screening result (Z-score): singlets; for anti-infection library screening result (Z-score): 403-member library
Sequence of human 5-HTR4b (Q13639 whole entry): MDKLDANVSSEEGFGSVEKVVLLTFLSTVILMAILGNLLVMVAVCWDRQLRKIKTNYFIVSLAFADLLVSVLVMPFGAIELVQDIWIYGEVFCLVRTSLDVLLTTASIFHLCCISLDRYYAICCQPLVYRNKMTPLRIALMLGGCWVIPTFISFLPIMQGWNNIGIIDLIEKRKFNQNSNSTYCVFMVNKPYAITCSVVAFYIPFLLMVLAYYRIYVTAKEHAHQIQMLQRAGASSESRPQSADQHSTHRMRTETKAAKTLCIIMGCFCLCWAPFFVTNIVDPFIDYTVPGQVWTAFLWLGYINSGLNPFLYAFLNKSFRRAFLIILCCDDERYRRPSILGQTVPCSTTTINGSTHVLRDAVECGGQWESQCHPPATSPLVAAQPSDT

[1] = tested on: human colon epithelial cells (Caco-2); test: Cell migration assay; type: cell-based; conditions: Caco-2, 10 μM, 48 h, vs PBS control
How it was run: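 Caco-2 cells grown at 37 °C, 5% CO2 in high-glucose DMEM with 10% FBS and 1% penicillin-streptomycin. Cells at (1–2) × 10^5 cells/mL were seeded into both wells of culture inserts and left overnight to attach. Inserts were then removed and cells washed twice with PBS. […] Imaged at 0, 24 and 48 h, and the cell-free zone was measured.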

[2] = tested on: human colon epithelial cells (Caco-2); test: Colon cell wound healing scratch assay; type: cell-based; conditions: Caco-2 scratch assay, 10 μM, 48 h, vs PBS control
yeast (PPY1808) = test: Toxicity assessment in yeast; type: cell-based, Saccharomyces cerevisiae; conditions: yeast incubated 2.5 h, 0, 10 μM, 100 μM

Which results are given for `O=C(O)CCCc1c[nH]c2ccccc12` [3-indolebutyric acid]?
confirmation as 5-HTR4b ligand by dose response curves (human 5-HTR4b): could not confirm; natural products library screening result (Z-score normalized to serotonin) (human 5-HTR4b; 10 μM): hits

What does the source list for `NC(Cc1c[nH]c2ccc(O)cc12)C(=O)O` [5-HTP, D/L-5-hydroxytryptophan]?
confirmation as 5-HTR4b ligand by dose response curves (human 5-HTR4b): confirmed; natural products library screening result (Z-score normalized to serotonin) (human 5-HTR4b; 10 μM): hits

How did the “natural products library screening result (Z-score normalized to serotonin)” value (human 5-HTR4b; 10 μM) turn out when `N[C@@H](Cc1c[nH]c2ccc(O)cc12)C(=O)O` [L-5-HTP, L-5-hydroxytryptophan] was run?
Its value is “hits”.

For `O=c1cc(-c2ccccc2)oc2cc(O)c(O)c(O)c12` [baicalein], which “confirmation as 5-HTR4b ligand by dose response curves” value (“confirmation as 5-HTR4b ligand” below) (human 5-HTR4b) is on record?
The value was “could not confirm”.

What about the “natural products library screening result (Z-score normalized to serotonin)” value (human 5-HTR4b; 10 μM) of the same molecule?
Its value is “hits”.

What does the source list for `COc1ccc(-c2oc3c(CC=C(C)C)c(O)cc(O)c3c(=O)c2O[C@@H]2O[C@@H](C)[C@H](O)[C@@H](O)[C@H]2O)cc1` [baohuoside I]?
confirmation as 5-HTR4b ligand by dose response curves (human 5-HTR4b): could not confirm; natural products library screening result (Z-score normalized to serotonin) (human 5-HTR4b; 10 μM): hits

What does the source list for `CC1(C)C2CCC1(C)C(O)C2` (centres unmarked) [borneol]?
confirmation as 5-HTR4b ligand by dose response curves (human 5-HTR4b): could not confirm; anti-infection library screening result (Z-score) (human 5-HTR4b; 1 μM): hits

`CCOc1ccc2nc3cc(N)ccc3c(N)c2c1` [ethacridine] was tested. Which “cell motility (cell migration)” value [1] did it give?
The value was “did not result in a significant increase”.

What about the wound healing [2] of the same molecule?
The wound healing was “did not result in a significant increase”.

And the toxicity to yeast (yeast (PPY1808))?
The toxicity to yeast was “toxic at high concentrations”.

What about the “anti-infection library screening result (Z-score)” value (human 5-HTR4b; 10 μM) of the same molecule?
Its value is “hits”.

What does the source list for `CC[n+]1c(-c2ccccc2)c2cc(N)ccc2c2ccc(N)cc21` [ethidium bromide]?
confirmation as 5-HTR4b ligand by dose response curves (human 5-HTR4b): could not confirm; anti-infection library screening result (Z-score) (human 5-HTR4b; 10 μM): hits

How did the “confirmation as 5-HTR4b ligand” value (human 5-HTR4b) turn out when `O=c1c(-c2ccc(O)cc2)coc2cc(O[C@@H]3O[C@H](CO)[C@@H](O)[C@H](O)[C@H]3O)cc(O)c12` [genistin] was run?
Its value is “could not confirm”.

And the “natural products library screening result (Z-score normalized to serotonin)” value (human 5-HTR4b; 10 μM)?
Its value is “hits”.

Which results are given for `O=C(CC1NCCCC1O)Cn1cnc2cc(Br)c(Cl)cc2c1=O` (centres unmarked) [halofuginone]?
cell motility (cell migration) [1]: results only in increased wound healing; wound healing [2]: statistically significant increase in wound healing (P < 0.05); also recorded: statistically significantly different than the PBS control (P < 0.05); natural products library screening result (Z-score normalized to serotonin) (human 5-HTR4b; 10 μM): hits

`CN(C)CCc1ccc(O)cc1` [hordenine] was tested. Which “cell motility (cell migration)” value [1] did it give?
Its value is “significantly (P < 0.01) increase cell motility; also recorded: statistically significantly different than the PBS control (P < 0.01)”.

And the wound healing [2]?
The wound healing was “statistically significant increase in wound healing (P < 0.05); also recorded: statistically significantly different than the PBS control (P < 0.05)”.

What about the “anti-infection library screening result (Z-score)” value (human 5-HTR4b; 10 μM) of the same molecule?
The value was “hits”.

What about the “natural products library screening result (Z-score normalized to serotonin)” value (human 5-HTR4b; 10 μM) of the same molecule?
Its value is “hits”.

How did the “confirmation as 5-HTR4b ligand” value (human 5-HTR4b) turn out when `CN[C@@H]1[C@@H](O)[C@@H](O[C@@H]2[C@@H](O)[C@H](O[C@H]3O[C@H](CN)[C@@H](O)[C@H](O)[C@H]3O)[C@@H](N)C[C@H]2NC(=O)[C@@H](O)CN)OC[C@]1(C)O` [isepamicin] was run?
The value was “could not confirm”.

What about the “anti-infection library screening result (Z-score)” value (human 5-HTR4b; 1 μM) of the same molecule?
Its value is “hits”.

Which “confirmation as 5-HTR4b ligand” value (human 5-HTR4b) does the source give for `CCn1cc(C(=O)O)c(=O)c2ccc(C)nc21` [nalidixic acid] here?
Its value is “could not confirm”.

What about the “natural products library screening result (Z-score normalized to serotonin)” value (human 5-HTR4b; 10 μM) of the same molecule?
Its value is “hits”.

For `O=c1c2cc(O[C@@H]3O[C@H](CO)[C@@H](O)[C@H](O)[C@H]3O)c(O)cc2oc2cc(O)c([C@@H]3O[C@H](CO)[C@@H](O)[C@H](O)[C@H]3O)c(O)c12` [neomangiferin], which “confirmation as 5-HTR4b ligand” value (human 5-HTR4b) is on record?
Its value is “could not confirm”.

And the “natural products library screening result (Z-score normalized to serotonin)” value (human 5-HTR4b; 10 μM)?
Its value is “hits”.

What does the source list for `O=C(Nc1ccc(O)cc1)c1ccccc1O` [osalmid]?
confirmation as 5-HTR4b ligand by dose response curves (human 5-HTR4b): could not confirm; anti-infection library screening result (Z-score) (human 5-HTR4b; 1 μM): hits

What does the source list for `Nc1ccc2cc3ccc(N)cc3nc2c1` [proflavine]?
cell motility (cell migration) [1]: did not result in a significant increase; wound healing [2]: did not result in a significant increase; toxicity to yeast (yeast (PPY1808)): toxic at high concentrations; anti-infection library screening result (Z-score) (human 5-HTR4b; 10 μM): hits

`Cc1nc(Nc2ccc(F)cc2)nc(N2CCc3ccccc3C2C)c1C` (centres unmarked) [revaprazan] was tested. Which “cell motility (cell migration)” value [1] did it give?
The value was “statistically significantly different than the PBS control (P < 0.01)”.

And the “cell motility (cell migration)” value ([1]; listed as Revaprazan)?
Its value is “significantly (P < 0.01) increase cell motility”.

What about the wound healing [2] of the same molecule?
Its wound healing is “statistically significant increase in wound healing (P < 0.05); also recorded: statistically significantly different than the PBS control (P < 0.05)”.

And the toxicity to yeast (yeast (PPY1808))?
Its toxicity to yeast is “toxic at high concentrations”.

What about the “anti-infection library screening result (Z-score)” value (human 5-HTR4b; 1 μM) of the same molecule?
Its value is “hits”.

What does the source list for `NCCc1c[nH]c2ccc(O)cc12` [serotonin]?
natural products library screening result (Z-score normalized to serotonin) (human 5-HTR4b; 10 μM): hits; signal increase after activation (human 5-HTR4b; pH = 7, 100 mg/L serotonin, 2 h ligand incubation, 30 min luciferase substrate incubation): 38 fold

`NCCc1c[nH]c2ccccc12` [tryptamine] was tested. Which “confirmation as 5-HTR4b ligand” value (human 5-HTR4b) did it give?
The value was “confirmed”.

And the “natural products library screening result (Z-score normalized to serotonin)” value (human 5-HTR4b; 10 μM)?
The value was “hits”.
